Source: ChEMBL document CHEMBL1671666, “Anti-human immunodeficiency virus activity, cross-resistance, cytotoxicity, and intracellular pharmacology of the 3'-azido-2',3'-dideoxypurine nucleosides” (Antimicrob Agents Chemother, 2009)

Experiments:
[1] = molecular target: Human immunodeficiency virus type 1 reverse transcriptase (Human immunodeficiency virus 1) (UniProt Q72547); assay: Ratio of Kpol to Kd for HIV1 reverse transcriptase
Method in brief: (§1)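 Pre-steady-state rapid quench with purified WT HIV-1 RT. Quenched with 0.5 M EDTA between 10 ms and 30 min. Products resolved on 7 M urea-16% polyacrylamide gels. Gives kpol and Kd; selectivity = (kpol/Kd)dNTP/(kpol/Kd)NRTI-TP. At least three independent experiments, mean ± SD.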

[2] = molecular target: Human immunodeficiency virus type 1 reverse transcriptase (Human immunodeficiency virus 1) (UniProt Q72547); assay: Selectivity, ratio of Kpol to Kd for dCTP to Kpol to Kd for compound at HIV1 reverse transcriptase; method in brief: as §1
[3] = molecular target: Human immunodeficiency virus type 1 reverse transcriptase (Human immunodeficiency virus 1, UniProt Q72547); assay: Binding affinity to HIV1 reverse transcriptase; method in brief: as §1
[4] = molecular target: Human immunodeficiency virus type 1 reverse transcriptase (Human immunodeficiency virus 1) (UniProt Q72547); assay: Activity at HIV1 reverse transcriptase measured after 30 mins; method in brief: as §1
[5] = test system: Human immunodeficiency virus 1; assay: Antiviral activity against HIV1 infected in human HeLa P4/R5 cells assessed as inhibition of viral replication; assay type: functional, organism-based; conditions: Human immunodeficiency virus 1, HeLa
Method in brief: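 Single-cycle assay in P4/R5 HeLa cells carrying an HIV LTR-driven, Tat-activated β-galactosidase gene. Cells kept in phenol red-free DMEM with 10% FBS and 0.5 μg/ml puromycin. Virus stock titred on these cells by threefold endpoint dilution (Reed-Muench). At least three independent experiments.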

[6] = test system: Human immunodeficiency virus 1; assay: Antiviral activity against HIV1 harboring reverse transcriptase M184V mutant infected in human HeLa P4/R5 cells assessed as inhibition of viral replication; assay type: functional, organism-based; conditions: Human immunodeficiency virus 1, HeLa
Method in brief: (§2)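 Single-replication-cycle assay in P4/R5 cells: HeLa stably carrying a Tat-activated β-galactosidase gene under an HIV LTR promoter, grown in phenol red-free DMEM with 10% FBS and 0.5 μg/ml puromycin. Virus stocks were titred in P4/R5 cells by threefold endpoint dilution (Reed–Muench).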

[7] = test system: Human immunodeficiency virus 1; assay: Ratio of IC50 for HIV1 harboring reverse transcriptase M184V mutant infected in human HeLa P4/R5 cells to wild type HIV1 infected in human HeLa P4/R5 cells; assay type: functional; method in brief: as §2
[8] = test system: Human immunodeficiency virus 1; assay: Antiviral activity against HIV1 infected in human MT2 cells assessed as inhibition of viral replication; assay type: functional, organism-based; conditions: Human immunodeficiency virus 1, MT2
[9] = test system: Human immunodeficiency virus 1; assay: Ratio of IC50 for HIV1 harboring reverse transcriptase K65R mutant infected in human HeLa P4/R5 cells to wild type HIV1 infected in human HeLa P4/R5 cells; assay type: functional; method in brief: as §2
[10] = test system: Human immunodeficiency virus 1; assay: Antiviral activity against HIV1 infected in human PBMC assessed as inhibition of viral replication; assay type: functional, organism-based
Method in brief: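 PBMC from healthy seronegative donors, isolated on a Ficoll-Hypaque gradient and stimulated with PHA for 2-3 days before infection. At least three independent experiments.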

[11] = test system: Human immunodeficiency virus 1; assay: Antiviral activity against HIV1 harboring reverse transcriptase L74V mutant infected in human HeLa P4/R5 cells assessed as inhibition of viral replication; assay type: functional, organism-based; conditions: Human immunodeficiency virus 1, HeLa; method in brief: as §2
[12] = test system: Human immunodeficiency virus 1; assay: Ratio of IC50 for HIV1 harboring reverse transcriptase L74V mutant infected in human HeLa P4/R5 cells to wild type HIV1 infected in human HeLa P4/R5 cells; assay type: functional; method in brief: as §2
[13] = test system: Human immunodeficiency virus 1; assay: Antiviral activity against HIV1 harboring reverse transcriptase K65R mutant infected in human HeLa P4/R5 cells assessed as inhibition of viral replication; assay type: functional, organism-based; conditions: Human immunodeficiency virus 1, HeLa; method in brief: as §2
HepG2 [14] = assay: Mitochondrial toxicity in human HepG2 cells assessed as percent lactic acid production at 100 uM after 14 days by real-time PCR relative to beta-actin DNA; assay type: cell-based; conditions: hepg2, 336 h
Method in brief: (§3)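 HepG2 cells cultured 14 days with 10 or 100 μM NRTI. Lactic acid quantified with a D-/L-lactic acid enzymatic test kit and expressed relative to β-actin DNA and to untreated control.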

HepG2 [15] = assay: Mitochondrial toxicity in human HepG2 cells assessed as percent mitochondrial DNA production at 10 uM after 14 days by real-time PCR relative to control; assay type: cell-based; conditions: hepg2, 336 h
Method in brief: (§4)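 Low-passage HepG2 cells seeded at 5,000 cells/well on collagen-coated plates and cultured 14 days with 10 or 100 μM NRTI. mtDNA and β-actin DNA quantified by real-time PCR in duplicate; mtDNA normalized to β-actin and expressed relative to untreated cells. At least two independent experiments; ranges given.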

beta-actin DNA [16] = assay: Mitochondrial toxicity in human HepG2 cells assessed as percent inhibition of beta-actin DNA at 10 uM after 14 days by real-time PCR; assay type: cell-based; method in brief: as §4
mitochondrial DNA [17] = assay: Mitochondrial toxicity in human HepG2 cells assessed as percent inhibition of mitochondrial DNA at 10 uM after 14 days by real-time PCR; assay type: cell-based; method in brief: as §4
HepG2 [18] = assay: Mitochondrial toxicity in human HepG2 cells assessed as percent mitochondrial DNA production at 100 uM after 14 days by real-time PCR relative to control; assay type: cell-based; conditions: hepg2, 336 h; method in brief: as §4
HepG2 [19] = assay: Mitochondrial toxicity in human HepG2 cells assessed as percent lactic acid production at 10 uM after 14 days by real-time PCR relative to beta-actin DNA; assay type: cell-based; conditions: hepg2, 336 h; method in brief: as §3
mitochondrial DNA [20] = assay: Mitochondrial toxicity in human HepG2 cells assessed as percent inhibition of mitochondrial DNA at 100 uM after 14 days by real-time PCR; assay type: cell-based; method in brief: as §4
beta-actin DNA [21] = assay: Mitochondrial toxicity in human HepG2 cells assessed as percent inhibition of beta-actin DNA at 100 uM after 14 days by real-time PCR; assay type: cell-based; method in brief: as §4
[22] = molecular target: Human immunodeficiency virus type 1 reverse transcriptase (Human immunodeficiency virus 1) (UniProt Q72547); assay: Selectivity, ratio of Kpol to Kd for TTP to Kpol to Kd for compound at HIV1 reverse transcriptase; method in brief: as §1
[23] = Cytotoxicity against human CEM cells after 2 to 4 days by MTT assay; assay type: cell-based; conditions: CEM cells (CCRF-CEM)
Method in brief: (§5)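 Log-phase cells seeded at 5 × 10³ to 5 × 10⁴ cells/well with 10-fold serial compound dilutions. Incubated 2-4 days; viability read by MTT staining. CC50 from concentration-response curves by the median effect method. Mean of at least three independent experiments.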

[24] = Cytotoxicity against human MT2 cells after 2 to 4 days by MTT assay; assay type: cell-based; method in brief: as §5
[25] = test system: Human immunodeficiency virus 1; assay: Antiviral activity against HIV1 harboring reverse transcriptase diserine insert between residues 69 and 70 infected in human HeLa P4/R5 cells assessed as inhibition of viral replication; assay type: functional, organism-based; conditions: Human immunodeficiency virus 1, HeLa; method in brief: as §2
[26] = Cytotoxicity against human PBMC after 2 to 4 days by MTT assay; assay type: cell-based; method in brief: as §5
[27] = test system: Human immunodeficiency virus 1; assay: Antiviral activity against HIV1 harboring reverse transcriptase D67N/K70R/T215F/K219Q mutant infected in human HeLa P4/R5 cells assessed as inhibition of viral replication; assay type: functional, organism-based; conditions: Human immunodeficiency virus 1, HeLa; method in brief: as §2
[28] = test system: Human immunodeficiency virus 1; assay: Antiviral activity against HIV1 harboring reverse transcriptase M41L/L210W/T215Y mutant infected in human HeLa P4/R5 cells assessed as inhibition of viral replication; assay type: functional, organism-based; conditions: Human immunodeficiency virus 1, HeLa; method in brief: as §2
[29] = Cytotoxicity against human HeLa P4/R5 cells
[30] = test system: Human immunodeficiency virus 1; assay: Antiviral activity against HIV1 harboring reverse transcriptase M41L/D67N/K70R/L210W/T215Y/K219Q mutant infected in human HeLa P4/R5 cells assessed as inhibition of viral replication; assay type: functional, organism-based; conditions: Human immunodeficiency virus 1, HeLa; method in brief: as §2
[31] = Cytotoxicity against african green monkey Vero cells after 2 to 4 days by MTT assay; assay type: cell-based; conditions: chlorocebus sabaeus; method in brief: as §5
[32] = test system: Human immunodeficiency virus 1; assay: Antiviral activity against HIV1 harboring reverse transcriptase M41L/D67N/K70R/T215F/K219Q mutant infected in human HeLa P4/R5 cells assessed as inhibition of viral replication; assay type: functional, organism-based; conditions: Human immunodeficiency virus 1, HeLa; method in brief: as §2
[33] = test system: Human immunodeficiency virus 1; assay: Antiviral activity against HIV1 harboring reverse transcriptase Q151M mutant infected in human HeLa P4/R5 cells assessed as inhibition of viral replication; assay type: functional, organism-based; conditions: Human immunodeficiency virus 1, HeLa; method in brief: as §2

| SMILES | Ratio [1] [µM⁻¹ s⁻¹] | Kd [3] [nM] | Activity [4] [s⁻¹] | IC50 [5] [nM] | IC50 [8] [nM] | IC50 [10] [nM] | IC50 [13] [nM] | other results |
| --- | --- | --- | --- | --- | --- | --- | --- | --- |
| Nc1ccn([C@H]2CC[C@@H](COP(=O)(O)OP(=O)(O)OP(=O)(O)O)O2)c(=O)n1 [DDCTP] | 0.2 | 2700 | 0.4 | – | – | – | – | Selectivity ratio [2]: 6.7 |
| Nc1nc2c(ncn2[C@H]2C[C@H](O)[C@@H](COP(=O)(O)OP(=O)(O)OP(=O)(O)O)O2)c(=O)[nH]1 [DEOXYGUANOSINE TRIPHOSPHATE] | 1.8 | 4200 | 7.5 | – | – | – | – | – |
| Cc1cn([C@H]2C[C@H](O)[C@@H](COP(=O)(O)OP(=O)(O)OP(=O)(O)O)O2)c(=O)[nH]c1=O [DEOXYTHYMIDINE_TRIPHOSPHATE] | 4.2 | 2200 | 9.2 | – | – | – | – | – |
| O=c1[nH]cnc2c1ncn2[C@H]1CC[C@@H](CO)O1 [DIDANOSINE] | – | – | – | 2300 | 490 | 100 | 6300 | IC50 [6]: 4600 nM; Ratio IC50 [7]: 2; Ratio IC50 [9]: 2.7; IC50 [11]: 8300 nM; Ratio IC50 [12]: 3.6 |
| Nc1nc(=O)n([C@@H]2CS[C@H](CO)O2)cc1F [EMTRICITABINE] | – | – | – | 170 | 44 | 1 | – | – |
| Nc1ccn([C@@H]2CS[C@H](CO)O2)c(=O)n1 [LAMIVUDINE] | – | – | – | 780 | 600 | 30 | 60500 | Activity (HepG2 [14]): 416%; IC50 [6]: > 60000 nM; Activity (HepG2 [15]): 119%; inhibition at 336 h, 10 µM (beta-actin DNA [16]): < 1%; Ratio IC50 [7]: >75; Ratio IC50 [9]: 77; inhibition at 336 h, 10 µM (mitochondrial DNA [17]): < 1%; Activity (HepG2 [18]): 0.6%; Activity (HepG2 [19]): 105%; inhibition at 336 h, 100 µM (mitochondrial DNA [20]): 100%; inhibition at 336 h, 100 µM (beta-actin DNA [21]): 94.3% |
| Cc1cn([C@H]2C=C[C@@H](COP(=O)(O)OP(=O)(O)OP(=O)(O)O)O2)c(=O)[nH]c1=O [STAVUDINE TRIPHOSPHATE] | 1.6 | 2700 | 4.3 | – | – | – | – | Selectivity ratio [22]: 2.6 |
| Cc1cn([C@H]2C=C[C@@H](CO)O2)c(=O)[nH]c1=O [STAVUDINE] | – | – | – | 5700 | 1900 | 100 | – | – |
| CC(C)OC(=O)OCOP(=O)(CO[C@H](C)Cn1cnc2c(N)ncnc21)OCOC(=O)OC(C)C.O=C(O)/C=C/C(=O)O [TENOFOVIR DISOPROXIL FUMARATE] | – | – | – | 4700 | 540 | 14 | 11400 | Ratio IC50 [9]: 2.5 |
| Nc1ccn([C@H]2CC[C@@H](CO)O2)c(=O)n1 [ZALCITABINE] | – | – | – | 1400 | 130 | 200 | – | Activity (HepG2 [15]): 0.3%; inhibition at 336 h, 10 µM (beta-actin DNA [16]): 61.4%; inhibition at 336 h, 10 µM (mitochondrial DNA [17]): 99.9%; Activity (HepG2 [19]): 170% |
| Cc1cn([C@H]2C[C@H](N=[N+]=[N-])[C@@H](CO)O2)c(=O)[nH]c1=O [ZIDOVUDINE] | – | – | – | 190 | 31 | – | 210 | IC50 [6]: 180 nM; CC50 [23]: 86200 nM; CC50 [24]: 150000 nM; IC50 [25]: 205000 nM; CC50 [26]: > 100000 nM; IC50 [27]: 11900 nM; IC50 [11]: 210 nM; IC50 [28]: 10400 nM; CC50 [29]: > 270000 nM; IC50 [30]: 58600 nM; CC50 [31]: > 100000 nM; IC50 [32]: 96700 nM; IC50 [33]: 214000 nM |
